Data set [1] relates to Influenza A virus. In words: Antiviral activity against Influenza A virus Port Chalmers/1/73 (H3N2) infected in MDCK cells at 1 mg/ml by agar diffusion method. The format is functional. Particulars: read-out: DIZ. A digest of the protocol:
(§1)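 Agar diffusion: compounds were diluted to 1 mg/mL in Eagle's MEM from stocks of 10 mg/mL in water or 100 mg/mL in DMSO. 0.02 mL went into 6 mm wells cut in the agar overlay above infected monolayers (influenza in MDCK, Coxsackie B1 in HeLa). Read-out was the diameter (mm) of the plaque-free inhibition zone around each well.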
(Agar diffusion results depend on both activity and mobility in agar.)

The test system of data set [2] is Influenza A virus. Kind of data set: Antiviral activity against Influenza A virus Port Chalmers/1/73 (H3N2) infected in MDCK cells assessed as plaque reduction after 3 days by agar diffusion method. It is filed as functional. The essentials: (§2)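 Plaque reduction: varying compound concentrations were put in the agar overlay above infected monolayers. Coxsackie B1/HeLa was incubated 42 h at 37 °C; influenza/MDCK 3 days at 33 °C. PDD50 is the lowest concentration giving ≥50% fewer plaques than untreated controls.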

For data set [3], the system named is Coxsackievirus B1. Kind of data set: Antiviral activity against Coxsackievirus B1 infected in human HeLa cells at 1 mg/ml by agar diffusion method. The format is functional. Particulars: Enterovirus B; read-out: DIZ. A digest of the protocol:
as §1

The subject of data set [4] is Coxsackievirus B1. Kind of data set: Antiviral activity against Coxsackievirus B1 infected in human HeLa cells assessed as plaque reduction after 42 hrs by agar diffusion method. It is filed as functional. The essentials: as §2
Data set [5] can be described thus: Cytotoxicity against MDCK cells infected with Influenza A virus Port Chalmers/1/73 (H3N2) after 3 days by carbol fuchsin staining-based assay. Particulars: dog. The format is cell-based, Canis lupus familiaris. The essentials:
(§3)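 MDCK monolayers infected with influenza had compound in the agar overlay and were incubated 3 days at 33 °C. Monolayers were stained with carbol fuchsin or neutral red. MCC is the lowest concentration causing morphological cell abnormalities.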

Data set [6] is described as follows: Cytotoxicity against human HeLa cells infected with Coxsackievirus B1 after 42 hrs by carbol fuchsin staining-based assay. The format is cell-based. A digest of the protocol: (§4)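 HeLa monolayers infected with Coxsackie B1 under an agar overlay holding varying compound concentrations, incubated 37 °C, 42 h. Monolayers stained with carbol fuchsin or neutral red. MCC is the lowest concentration causing morphological abnormalities.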

A further data set has as its system MDCK. Kind of data set: Cytotoxicity against MDCK cells infected with Influenza A virus Port Chalmers/1/73 (H3N2) up to 100 ug/ml after 3 days by carbol fuchsin staining-based assay. It is filed as cell-based, Canis lupus familiaris. Particulars: dog, 72 h. A digest of the protocol:
as §3

In the next data set the test system is HeLa. In words: Cytotoxicity against human HeLa cells infected with Coxsackievirus B1 up to 100 ug/ml after 42 hrs by carbol fuchsin staining-based assay. It is filed as cell-based. A digest of the protocol:
as §4

Data set [7] concerns Influenza A virus. In words: Antiviral activity against Influenza A virus Port Chalmers/1/73 (H3N2) infected in MDCK cells assessed as plaque reduction up to 100 ug/ml after 3 days by agar diffusion method. The format is functional, organism-based. The essentials: as §2
In data set [8] the test system is Coxsackievirus B1. In words: Antiviral activity against Coxsackievirus B1 infected in human HeLa cells assessed as plaque reduction up to 100 ug/ml after 42 hrs by agar diffusion method. It is filed as functional, organism-based. A digest of the protocol: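 Compound mixed at varying concentrations into the agar overlay above Coxsackie B1-infected HeLa monolayers. Incubated 37 °C for 42 h. PDD50 is the lowest concentration giving ≥50% fewer plaques than untreated controls.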

A short description of data set [9]: Solubility in water. The format is physicochemical. Particulars: buffer.
The nature of data set [10]: Stability in unbuffered aqueous solutions at pH >6 assessed as compound hydrolysis. It is filed as physicochemical. The settings on record: unbuffered aqueous solution.
Data set [11] can be described thus: Stability in unbuffered aqueous solutions at pH >6 assessed as compound decarboxylation. The format is physicochemical.
The subject of data set [12] is Influenza A virus. Kind of data set: Antiviral activity against Influenza A virus Port Chalmers/1/73 (H3N2) infected in ferret assessed as serum antibody response to virus infection at 16 mg/kg administered intranasally 7 times on day 0 and 9 times on day 1 to day 3 by serum antibody response test relative to untreated control. It is filed as functional, organism-based. Set-up: dose 16 mg/kg. The essentials:
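Dosing was as in the other ferret groups: infected ferrets, hourly intranasal 0.2 mL of 50 mg/mL in water, 7 doses on day 0 and 9 on days +1 to +3. Blood was taken by cardiac puncture under Penthrane/N2O/O2 before and 10 days after infection. Sera were KIO4-treated to remove nonspecific inhibitors, then tested by hemagglutination inhibition against the infecting virus.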

Data set [13] is described as follows: Stability in aqueous solutions at neutral pH. The format is physicochemical. Particulars: buffer.

The source made the active and inactive calls. The calls are words filed in the database; no cut-off is given here.

As to `CNC1=NC(=O)C(C(C)c2c[nH]c3ccccc23)S1` (racemic), the values for the zone of inhibition at 1000 µg/mL in the data set with Influenza A virus [1] and in the data set on Coxsackievirus B1 [3] were 30 mm and 29 mm, respectively. The values for the PDD50 in the data set with Influenza A virus [2] and with Coxsackievirus B1 [4] were 0.5 µg/mL and 5 µg/mL, respectively. The same compound showed an MCC at 72 h in data set [5] of 3 µg/mL. The MCC at 42 h in data set [6] turned out to be 30 µg/mL.

With `CNC1=NC(=O)C(C(C)c2cn(C(=O)c3ccccc3C(=O)O)c3ccccc23)S1` (racemic) [listing 1 of 2 here], the Activity result in the data set with MDCK and with HeLa was “Non-toxic” in each case.

On to `OC(c1ccccc1)c1nc2ccccc2[nH]1` (stereo not given), for which the zone of inhibition at 1000 µg/mL in the data set with Coxsackievirus B1 [3] stood at 25 mm. For the same compound, the PDD50 with Coxsackievirus B1 [4] is 20 µg/mL. Further, in [6], the MCC at 42 h was > 100 µg/mL.

Regarding `CNC1=NC(=O)C(C(C)c2cn(C(=O)CCC(=O)OC)c3ccccc23)S1` (racemic), the result in the data set with Influenza A virus [7] and in the data set with Coxsackievirus B1 [8] was inactive. Also, the Activity entry with MDCK and in the data set with HeLa was “Non-toxic” each time.

As for `CNC1=NC(=O)C(C(C)c2cn(C(=O)OCc3ccccc3)c3ccccc23)S1` (racemic), the result in the data set on Influenza A virus [7] and with Coxsackievirus B1 [8] was inactive. Further, the Activity result with MDCK and with HeLa was “Non-toxic” in each case.

With `CNC1=NC(=O)C(C(C)c2cn(C(=O)CCC(=O)O)c3ccccc23)S1` (racemic), the zone of inhibition at 1000 µg/mL in the data set on Influenza A virus [1] and in the data set with Coxsackievirus B1 [3] was 0 mm throughout. Further, the results for the PDD50 in the data set with Influenza A virus [2] and in the data set with Coxsackievirus B1 [4] were >100 µg/mL and 100 µg/mL, respectively. Further, the MCC at 72 h in data set [5] is > 100 µg/mL. The MCC at 42 h in [6] was > 100 µg/mL.

As to `CNC1=NC(=O)C(C(C)c2cn(C(=O)OC(C)CN(C)C)c3ccccc23)S1.Cl` (racemic), in [9], the solubility result is given as “soluble”. Also, the Stability result in data set [10] and in data set [11] was “Unstable” throughout.

With `CNC1=NC(=O)C(C(C)c2cn(C(=O)OC(C)(C)CN(C)C)c3ccccc23)S1` (racemic), the zone of inhibition at 1000 µg/mL in the data set on Influenza A virus [1] is 25 mm; with Coxsackievirus B1 [3], 21 mm. Also, the PDD50 in the data set on Influenza A virus [2] worked out at 0.3 µg/mL; with Coxsackievirus B1 [4] it was 5 µg/mL. The compound also registered an MCC at 72 h in data set [5] of 3 µg/mL. In data set [6], this compound displayed an MCC at 42 h of 30 µg/mL.

With `CNC1=NC(=O)C(C(C)c2cn(C(=O)OCC(C)(C)N(C)C)c3ccccc23)S1` (racemic) [listing 1 of 2 here], the result in the data set on Influenza A virus [12] was Active.

Turning to `CNC1=NC(=O)C(C(C)c2cn(C(=O)OCC(C)(C)[N+](C)(C)C)c3ccccc23)S1.[I-]` (racemic), the outcome with Influenza A virus [7] and in the data set with Coxsackievirus B1 [8] was inactive. In addition, the Activity entry with MDCK and in the data set on HeLa was “Non-toxic” in each case.

As for `CNC1=NC(=O)C(C(C)c2cn(C(=O)OCC(C)(C)N3CCOCC3)c3ccccc23)S1.Cl` (racemic), in [9], the solubility entry is recorded as “soluble”. The Stability entry in data set [10] and in [11] was “Unstable” throughout.

In the case of `CNC1=NC(=O)C(C(C)c2cn(C(=O)OCC(C)(C)N(C)C)c3ccccc23)S1` (racemic) [listing 2 of 2 here], the zone of inhibition at 1000 µg/mL in the data set with Influenza A virus [1] turned out to be 30 mm; with Coxsackievirus B1 [3], 35 mm. Moreover, the results for the PDD50 with Influenza A virus [2] and with Coxsackievirus B1 [4] were 0.3 µg/mL and 20 µg/mL, respectively. The MCC at 72 h in data set [5] was 3 µg/mL. Further, in data set [6], the MCC at 42 h was determined as 100 µg/mL.

Take `CNC1=NC(=O)C(C(C)c2cn(C(=O)CCCC(=O)O)c3ccccc23)S1` (racemic): the zone of inhibition at 1000 µg/mL in the data set on Influenza A virus [1] worked out at 24 mm; with Coxsackievirus B1 [3] it was 20 mm. Besides, the PDD50 turned out to be 5 µg/mL with Influenza A virus [2] and 10 µg/mL in the data set on Coxsackievirus B1 [4]. Further, the MCC at 72 h in [5] was 100 µg/mL. Moreover, the MCC at 42 h in [6] was > 100 µg/mL.

Regarding `CNC1=NC(=O)C(C(C)c2cn(C(=O)c3ccccc3C(=O)[O-])c3ccccc23)S1.[Na+]` (racemic), the solubility entry in data set [9] is given as “soluble”. The Stability entry in data set [13] is “Stable”.

For `CNC1=NC(=O)C(C(C)c2cn(C(=O)c3ccccc3C(=O)O)c3ccccc23)S1` (racemic) [listing 2 of 2 here], the outcome in the data set on Influenza A virus [7] and with Coxsackievirus B1 [8] was inactive.

Turning to `CNC1=NC(=O)C(C(C)c2cn(C(=O)OCC(C)(C)N3CCOCC3)c3ccccc23)S1` (racemic), the zone of inhibition at 1000 µg/mL amounted to 26 mm in the data set on Influenza A virus [1] and 24 mm in the data set on Coxsackievirus B1 [3]. The PDD50 in the data set with Influenza A virus [2] worked out at 2 µg/mL; in the data set on Coxsackievirus B1 [4], 5 µg/mL. Besides, in data set [5], the MCC at 72 h was 30 µg/mL. The compound further returned an MCC at 42 h in [6] of 100 µg/mL.

`CNC1=NC(=O)C(C(C)c2cn(C(=O)CCCC(=O)[O-])c3ccccc23)S1.[Na+]` (racemic): the solubility entry in data set [9] is “soluble”. Besides, in [13], the Stability entry is reported as “Stable”.

Turning to `CNC1=NC(=O)C(C(C)c2cn(C(C)=O)c3ccccc23)S1` (racemic), the outcome in the data set with Influenza A virus [7] and in the data set on Coxsackievirus B1 [8] was inactive. Also, the Activity entry in the data set on MDCK and with HeLa was “Non-toxic” in each case.

Take `CNC1=NC(=O)C(C(C)c2cn(C(=O)OC(C)CN(C)C)c3ccccc23)S1` (racemic): the figures for the zone of inhibition at 1000 µg/mL in the data set with Influenza A virus [1] and in the data set with Coxsackievirus B1 [3] were 31 mm and 25 mm, respectively. Besides, the PDD50 with Influenza A virus [2] stood at 0.5 µg/mL; in the data set with Coxsackievirus B1 [4], 20 µg/mL. Moreover, the MCC at 72 h in data set [5] was 10 µg/mL. Moreover, in data set [6], the MCC at 42 h worked out at 100 µg/mL.

On to `CNC1=NC(=O)C(C(C)c2cn(C(=O)OC(C)(C)CN(C)C)c3ccccc23)S1.Cl` (racemic), for which, in data set [9], the solubility result was “soluble”. Besides, the Stability entry in data set [10] and in data set [11] was “Unstable” throughout.

Turning to `CNC1=NC(=O)C(C(C)c2cn(C(=O)CCC(=O)[O-])c3ccccc23)S1.[Na+]` (racemic), the solubility result in [9] is “soluble”. In addition, the Stability result in [13] was “Stable”.

Consider `CCSC(=O)n1cc(C(C)C2SC(NC)=NC2=O)c2ccccc21` (racemic), for which the result in the data set with Influenza A virus [7] and with Coxsackievirus B1 [8] was inactive. Moreover, the Activity entry with MDCK and with HeLa was “Non-toxic” throughout.

Source of the values: ChEMBL document CHEMBL3244172, “Easily hydrolyzable, water-soluble derivatives of (+/-)-alpha-5-[1-(indol-3-yl)ethyl]-2-methylamino-delta2-thiazoline-4-one, a novel antiviral compound” (J Med Chem, 1979).
